Reference: ChEMBL document CHEMBL4190373, “Tumor Targeting with Novel Pyridyl 6-Substituted Pyrrolo[2,3- d]Pyrimidine Antifolates via Cellular Uptake by Folate Receptor α and the Proton-Coupled Folate Transporter and Inhibition of De Novo Purine Nucleotide Biosynthesis” (J Med Chem, 2018)
One block for each compound: values may come before it. Active and inactive are the calls of the source. No cut-off for these calls is given here.

Tests used:
KB [1] = assay: Antiproliferative activity against human KB cells expressing human RFC/FR-alpha/PCFT assessed as reduction in cell viability measured after 96 hrs by Cell-Titer Blue assay; type: functional, cell-based
[2] = Cytotoxicity in RFC-null Chinese hamster R2 cells assessed as reduction in cell viability measured after 96 hrs by Cell-Titer Blue assay; type: cell-based; settings: Cricetulus griseus, R2, 96 h
Summary of the method: (§1)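 CHO sublines expressing human PCFT (R2/PCFT4) or RFC (PC43-10), transporter-null R2, and empty-vector R2(VC). Continuous drug up to 1000 nM, up to 96 h, CellTiter-Blue fluorescence.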

KB [3] = assay: Antiproliferative activity against human KB cells expressing human RFC/FR-alpha/PCFT assessed as reduction in cell viability measured after 96 hrs in presence of folic acid by Cell-Titer Blue assay; type: functional, cell-based
[4] = target: T1, Trifunctional purine biosynthetic protein adenosine-3 (Homo sapiens, UniProt P22102); assay: Inhibition of GARFTase in human KB cells assessed as decrease in [14C]formyl GAR accumulation preincubated for 30 mins followed by [14C]glycine addition measured after 15 hrs in presence of azaserine by ion-exchange chromatographic assay; type: cell-based
T1 sequence (P22102 whole entry): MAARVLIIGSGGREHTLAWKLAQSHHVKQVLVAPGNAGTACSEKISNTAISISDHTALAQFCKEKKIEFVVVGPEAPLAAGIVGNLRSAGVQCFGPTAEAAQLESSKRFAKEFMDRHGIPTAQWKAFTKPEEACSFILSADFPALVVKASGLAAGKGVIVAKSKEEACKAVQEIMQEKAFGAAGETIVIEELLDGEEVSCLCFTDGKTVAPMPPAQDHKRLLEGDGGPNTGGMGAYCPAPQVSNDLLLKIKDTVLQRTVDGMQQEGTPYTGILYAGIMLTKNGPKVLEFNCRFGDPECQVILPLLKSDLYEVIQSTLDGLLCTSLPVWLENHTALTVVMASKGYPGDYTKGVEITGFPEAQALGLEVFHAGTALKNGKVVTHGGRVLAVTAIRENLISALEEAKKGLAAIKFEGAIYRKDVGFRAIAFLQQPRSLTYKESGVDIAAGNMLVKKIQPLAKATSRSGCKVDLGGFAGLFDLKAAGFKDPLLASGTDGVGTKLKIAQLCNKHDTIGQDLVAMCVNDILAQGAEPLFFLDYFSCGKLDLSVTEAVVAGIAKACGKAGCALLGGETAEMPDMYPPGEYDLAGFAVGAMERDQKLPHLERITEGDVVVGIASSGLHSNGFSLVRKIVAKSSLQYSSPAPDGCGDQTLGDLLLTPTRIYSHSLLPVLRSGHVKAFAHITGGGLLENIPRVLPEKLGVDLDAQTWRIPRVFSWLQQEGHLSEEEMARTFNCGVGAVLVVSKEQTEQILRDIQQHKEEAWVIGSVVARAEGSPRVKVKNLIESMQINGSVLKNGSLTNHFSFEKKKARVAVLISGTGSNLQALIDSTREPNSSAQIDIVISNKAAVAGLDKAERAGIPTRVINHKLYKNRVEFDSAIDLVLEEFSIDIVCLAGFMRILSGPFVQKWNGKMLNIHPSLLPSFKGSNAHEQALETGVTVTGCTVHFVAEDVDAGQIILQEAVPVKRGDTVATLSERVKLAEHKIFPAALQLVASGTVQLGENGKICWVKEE

[5] = target: Folate receptor alpha (Homo sapiens) (UniProt P15328); assay: Displacement of [3H]folic acid from human FR-alpha receptor expressed in Chinese hamster RT16 cells measured after 15 mins; type: cell-based
Chain of Folate receptor alpha (Homo sapiens) (P15328 25-234 limits assumed): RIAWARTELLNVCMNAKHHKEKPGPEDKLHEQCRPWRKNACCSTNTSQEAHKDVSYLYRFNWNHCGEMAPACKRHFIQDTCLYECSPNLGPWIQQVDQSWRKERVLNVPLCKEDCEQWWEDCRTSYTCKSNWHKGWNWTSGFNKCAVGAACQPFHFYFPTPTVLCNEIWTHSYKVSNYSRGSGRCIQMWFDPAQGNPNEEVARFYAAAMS
Summary of the method: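 RT16 (FRα) or D4 (FRβ) CHO cells, ~5 x 10^6 per dish, stripped of bound folate with pH 3.5 acetate buffer. Then incubated in HEPES-buffered saline pH 7.4 with 50 nM [3H]folic acid ± unlabeled ligand 1-1000 nM. Bound label normalized to protein. […] Mean ± SE, 3 experiments.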

[6] = target: Folate receptor beta (Homo sapiens) (UniProt P14207); assay: Displacement of [3H]folic acid from human FR-beta receptor expressed in Chinese hamster D4 cells measured after 15 mins; type: cell-based
Chain of Folate receptor beta (Homo sapiens) (P14207 17-230 limits assumed): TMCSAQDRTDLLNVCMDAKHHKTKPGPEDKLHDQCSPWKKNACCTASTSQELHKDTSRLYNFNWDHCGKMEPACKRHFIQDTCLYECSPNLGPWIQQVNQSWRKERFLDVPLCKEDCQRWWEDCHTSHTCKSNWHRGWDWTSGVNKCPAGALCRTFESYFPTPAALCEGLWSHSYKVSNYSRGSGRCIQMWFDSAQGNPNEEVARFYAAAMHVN

[7] = Growth inhibition of Chinese hamster R2(VC) cells after 96 hrs celltiter-blue assay; settings: Cricetulus griseus; summary of the method: as §1
KB [8] = assay: Antiproliferative activity against human KB cells expressing human RFC/FR-alpha/PCFT assessed as reduction in cell viability up to 1000 nM measured after 96 hrs in presence of thymidine by Cell-Titer Blue assay; type: functional, cell-based
KB [9] = assay: Antiproliferative activity against human KB cells expressing human RFC/FR-alpha/PCFT assessed as reduction in cell viability up to 1000 nM measured after 96 hrs in presence of AICA by Cell-Titer Blue assay; type: functional, cell-based
KB [10] = assay: Antiproliferative activity against human KB cells expressing human RFC/FR-alpha/PCFT assessed as reduction in cell viability up to 1000 nM measured after 96 hrs in presence of adenosine by Cell-Titer Blue assay; type: functional, cell-based
Mus musculus [11] = assay: Toxicity in folate-deficient diet fed ICR SCID mouse assessed as body weight loss at […], iv administered every 4 days for 4 times starting on day 3 measured twice per week; settings: in vivo
[12] = target: T2, Proton-coupled folate transporter (Homo sapiens) (UniProt Q96NT5); assay: Inhibition of [3H]MTX uptake at human PCFT expressed in Chinese hamster R2/PCFT4 cells at 10 uM at pH 6.8 by scintillation counting method relative to control; type: cell-based
T2 sequence (whole entry): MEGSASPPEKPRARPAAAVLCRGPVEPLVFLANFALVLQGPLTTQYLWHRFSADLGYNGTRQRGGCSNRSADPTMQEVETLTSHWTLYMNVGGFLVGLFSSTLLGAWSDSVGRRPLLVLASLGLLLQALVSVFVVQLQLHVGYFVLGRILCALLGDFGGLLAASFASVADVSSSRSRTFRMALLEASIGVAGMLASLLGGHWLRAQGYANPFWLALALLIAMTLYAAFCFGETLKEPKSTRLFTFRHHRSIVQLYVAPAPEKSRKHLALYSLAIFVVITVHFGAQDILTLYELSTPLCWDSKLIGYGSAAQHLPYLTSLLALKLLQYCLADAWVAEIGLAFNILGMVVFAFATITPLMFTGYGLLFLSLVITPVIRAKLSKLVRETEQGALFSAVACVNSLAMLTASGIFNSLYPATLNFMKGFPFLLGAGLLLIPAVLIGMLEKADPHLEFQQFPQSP
Summary of the method: (§2)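 Buffers: MES-buffered saline pH 5.5 or HEPES-buffered saline pH 6.8, with 1 or 10 µM inhibitor. Quenched with ice-cold DPBS, counted by scintillation, normalized to protein and untreated controls. Mean ± SE, 3 experiments.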

[13] = target: T2, Proton-coupled folate transporter (Homo sapiens); assay: Inhibition of [3H]MTX uptake at human PCFT expressed in Chinese hamster R2/PCFT4 cells at 1 uM at pH 5.5 by scintillation counting method relative to control; type: cell-based; summary of the method: as §2
[14] = target: T2, Proton-coupled folate transporter (Homo sapiens); settings: 1 uM
IGROV-1 [15] = assay: Antitumor activity against human IGROV1 cells xenografted in folate-deficient diet ICR SCID mouse assessed as tumor growth delay time at […], iv administered every 4 days for 4 times starting on day 3 measured twice per week
IGROV-1 [16] = assay: Antiproliferative activity against human IGROV1 cells expressing human FR-alpha/PCFT assessed as reduction in cell viability measured after 96 hrs in presence of folic acid by Cell-Titer Blue assay; type: functional, cell-based; settings: IGROV-1, 96 h
Summary of the method: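 IGROV1 growth inhibition in folate-free RPMI 1640 with 10% dialyzed FBS, 2 nM leucovorin and 2 mM L-glutamine, with 200 nM folic acid added to block FR-mediated uptake. Drug present continuously up to 1000 nM for up to 96 h. Readout by CellTiter-Blue fluorescence.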

[17] = target: T2, Proton-coupled folate transporter (Homo sapiens); assay: Inhibition of [3H]MTX uptake at human PCFT expressed in Chinese hamster R2/PCFT4 cells at 10 uM at pH 5.5 by scintillation counting method relative to control; type: cell-based; summary of the method: as §2
[18] = target: T3, Proton-coupled folate transporter (Homo sapiens, UniProt Q96NT5); assay: Inhibition of [3H]MTX uptake at human PCFT expressed in Chinese hamster R2/PCFT4 cells at pH 5.5 measured after 2 mins by Dixon plot analysis; type: cell-based
T3 sequence (Q96NT5 whole entry): T2 sequence (whole entry)

IGROV-1 [19] = assay: Antitumor activity against human IGROV1 cells xenografted in folate-deficient diet fed ICR SCID mouse assessed as tumor growth delay time at 150 mg/kg, iv administered every 2 days for 8 times starting on day 3 measured twice per week; type: functional
Summary of the method: (§3)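 Female SCID mice, 10 weeks, ~20 g. Fed folate-deficient or folate-replete diet from 14 days before bilateral s.c. IGROV1 tumor fragments (30-60 mg, trocar). […] Weighed daily, tumors measured twice weekly. Growth delay = T-C days to 1000 mg, median.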

IGROV-1 [20] = assay: Antiproliferative activity against human IGROV1 cells expressing human FR-alpha/PCFT assessed as reduction in cell viability measured after 96 hrs by Cell-Titer Blue assay; type: functional, cell-based; settings: IGROV-1, 96 h
IGROV-1 [21] = assay: Antitumor activity against human IGROV1 cells xenografted in high folate diet fed ICR SCID mouse assessed as tumor growth inhibition at 150 mg/kg, iv administered every 2 days for 8 times starting on day 3 measured twice per week; type: functional, organism-based; summary of the method: as §3
IGROV-1 [22] = assay: Antitumor activity against human IGROV1 cells xenografted in folate-deficient diet fed ICR SCID mouse assessed as tumor growth inhibition at 150 mg/kg, iv administered every 2 days for 8 times starting on day 3 measured twice per week up to 49 days; type: functional, organism-based; summary of the method: as §3
Mus musculus [23] = assay: Toxicity in folate-deficient diet fed ICR SCID mouse assessed as body weight loss at 150 mg/kg, iv administered every 2 days for 8 times starting on day 3 measured twice per week; type: organism-based; settings: in vivo, 48 h; summary of the method: as §3
[24] = target: T2, Proton-coupled folate transporter (Homo sapiens); assay: Inhibition of [3H]MTX uptake at human PCFT expressed in Chinese hamster R2/PCFT4 cells at 1 to 10 uM at pH 5.5 to 6.8 by scintillation counting method; type: cell-based; summary of the method: as §2

Compound: Nc1nc2[nH]c(CCCCc3ccc(C(=O)N[C@@H](CCC(=O)O)C(=O)O)cn3)cc2c(=O)[nH]1
IC50 (KB [1]): 17.4 nM
IC50 [2]: > 1000 nM
IC50 (KB [3]): > 1000 nM
IC50 [4]: 4.8 nM
inhibition [5]: Active
inhibition [6]: Active
IC50 [7]: > 1000 nM
Activity (KB [8]): Active
Activity (KB [9]): inactive
Activity (KB [10]): inactive

Compound: C#CCC(Cc1cnc2nc(N)nc(N)c2n1)c1ccc(C(=O)N[C@@H](CCC(=O)O)C(=O)O)cc1 (mixture of isomers) [PRALATREXATE]
IC50 [2]: 819 nM
IC50 [7]: > 1000 nM

Compound: CN(Cc1cnc2nc(N)nc(N)c2n1)c1ccc(C(=O)N[C@@H](CCC(=O)O)C(=O)O)cc1 [METHOTREXATE]
IC50 [7]: > 1000 nM

Compound: Nc1nc2[nH]c(CCCCc3cccc(C(=O)N[C@@H](CCC(=O)O)C(=O)O)n3)cc2c(=O)[nH]1
IC50 (KB [1]): 667 nM
IC50 [2]: > 1000 nM
IC50 (KB [3]): > 1000 nM
inhibition [5]: inactive
inhibition [6]: inactive
IC50 [7]: > 1000 nM
Activity (KB [8]): Active
Activity (KB [9]): inactive
Activity (KB [10]): inactive

Compound: Nc1nc2[nH]cc(CCc3ccc(C(=O)N[C@@H](CCC(=O)O)C(=O)O)cc3)c2c(=O)[nH]1 [PEMETREXED]
Activity (Mus musculus [11]): 14%
inhibition [12]: 75%
IC50 [2]: 849 nM
inhibition [13]: 85%
inhibition [14]: 40%
Time (IGROV-1 [15]): 0 days

Compound: Nc1nc2[nH]c(CCCCc3ccc(C(=O)N[C@@H](CCC(=O)O)C(=O)O)cc3)cc2c(=O)[nH]1
inhibition [12]: 35%
IC50 [2]: > 1000 nM
inhibition [13]: 50%
IC50 (KB [3]): > 1000 nM
inhibition [14]: 0%
IC50 (IGROV-1 [16]): > 1000 nM
inhibition [5]: Active
inhibition [17]: > 90%
IC50 [7]: > 1000 nM

Compound: Nc1nc2[nH]c(CCCCc3ccc(C(=O)N[C@@H](CCC(=O)O)C(=O)O)nc3)cc2c(=O)[nH]1
Ki [18]: 332 nM
IC50 (KB [1]): 0.37 nM
inhibition [12]: 40%
Time (IGROV-1 [19]): 45 days
IC50 (IGROV-1 [20]): 0.68 nM
TGI (IGROV-1 [21]): inactive
IC50 [2]: > 1000 nM
inhibition [13]: 70%
IC50 (KB [3]): 368 nM
inhibition [14]: 10%
IC50 (IGROV-1 [16]): 846 nM
inhibition [17]: > 90%
IC50 [7]: > 1000 nM
Activity (KB [8]): Active
Activity (KB [9]): inactive
TGI (IGROV-1 [22]): Active
Activity (KB [10]): inactive
Activity (Mus musculus [23]): 5%

Now from value to compound, other results behind:

IC50 (KB [1]): > 1000 nM
IC50 (KB [3]): > 1000 nM
Compound: Nc1nc2[nH]c(CCC#Cc3cccc(C(=O)N[C@@H](CCC(=O)O)C(=O)O)n3)cc2c(=O)[nH]1
IC50 [2]: > 1000 nM
IC50 [7]: > 1000 nM

inhibition [24]: inactive
Compound: CN(Cc1cnc2nc(N)nc(N)c2n1)c1ccc(C(=O)N[C@@H](CCCNC(=O)c2ccccc2C(=O)O)C(=O)O)cc1

IC50 (KB [1]): > 1000 nM
IC50 (KB [3]): > 1000 nM
Compound: Nc1nc2[nH]c(CCC#Cc3ccc(C(=O)N[C@@H](CCC(=O)O)C(=O)O)cn3)cc2c(=O)[nH]1
IC50 [2]: > 1000 nM
IC50 [7]: > 1000 nM

IC50 (KB [1]): > 1000 nM
IC50 (KB [3]): > 1000 nM
Compound: Nc1nc2[nH]c(CCC#Cc3ccc(C(=O)N[C@@H](CCC(=O)O)C(=O)O)nc3)cc2c(=O)[nH]1
IC50 [2]: > 1000 nM
IC50 [7]: > 1000 nM
